Values after ≈ are worked out from the molar mass of the structure shown.
Key:
[1] = tested on: LOX IMVI; test: Growth inhibition of human LOXIMVI cells; type: functional
[2] = tested on: OVCAR-8; test: Growth inhibition of human OVCAR8 cells; type: functional
[3] = tested on: SK-OV-3; test: Growth inhibition of human SKOV3 cells; type: functional
[4] = tested on: OVCAR-4; test: Growth inhibition of human OVCAR4 cells; type: functional
[5] = tested on: MKN-74; test: Growth inhibition of human MKN74 cells; type: functional
[6] = tested on: DU-145; test: Growth inhibition of human DU145 cells; type: functional
[7] = Growth inhibition of human HBC4 cells; type: functional
[8] = tested on: DMS-114; test: Growth inhibition of human DMS114 cells; type: functional
[9] = tested on: NCI-H522; test: Growth inhibition of human NCI-H522 cells; type: functional
[10] = tested on: SF-268; test: Growth inhibition of human SF268 cells; type: functional
[11] = tested on: NCI-H226; test: Growth inhibition of human NCI-H226 cells; type: functional
[12] = tested on: OVCAR-5; test: Growth inhibition of human OVCAR5 cells; type: functional
[13] = tested on: MKN-7; test: Growth inhibition of human MKN7 cells; type: functional
[14] = tested on: KM12; test: Growth inhibition of human KM12 cells; type: functional
[15] = tested on: MCF7; test: Growth inhibition of human MCF7 cells; type: functional
[16] = tested on: MDA-MB-231; test: Growth inhibition of human MDA-MB-231 cells; type: functional
[17] = tested on: MKN-28; test: Growth inhibition of human MKN28 cells; type: functional
[18] = tested on: DMS-273; test: Growth inhibition of human DMS273 cells; type: functional
[19] = tested on: SNB-75; test: Growth inhibition of human SNB75 cells; type: functional
[20] = tested on: St-4; test: Growth inhibition of human St-4 cells; type: functional
[21] = tested on: SF-295; test: Growth inhibition of human SF295 cells; type: functional
[22] = tested on: HCT-116; test: Growth inhibition of human HCT116 cells; type: functional
[23] = tested on: SF-539; test: Growth inhibition of human SF539 cells; type: functional
[24] = tested on: OVCAR-3; test: Growth inhibition of human OVCAR-3 cells; type: functional
[25] = Growth inhibition of human MKN1 cells; type: functional; conditions: MKN-1
[26] = tested on: NCI-H460; test: Growth inhibition of human NCI-H460 cells; type: functional
[27] = tested on: ACHN; test: Growth inhibition of human ACHN cells; type: functional
[28] = tested on: HCC 2998; test: Growth inhibition of human HCC2998 cells; type: functional
[29] = tested on: A549; test: Growth inhibition of human A549 cells; type: functional
[30] = tested on: PC-3; test: Growth inhibition of human PC3 cells; type: functional
[31] = Growth inhibition of human RXF631L cells; type: functional; conditions: RXF 631
[32] = tested on: MKN-45; test: Growth inhibition of human MKN45 cells; type: functional
[33] = tested on: NCI-H23; test: Growth inhibition of human NCI-H23 cells; type: functional
[34] = tested on: HCT-15; test: Growth inhibition of human HCT15 cells; type: functional
[35] = Growth inhibition of human BSY1 cells; type: functional; conditions: BSY-1
[36] = tested on: U-251; test: Growth inhibition of human U251 cells; type: functional
[37] = tested on: P388; test: Cytotoxicity against mouse P388 cells; type: functional, cell-based
Outline: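 Murine P388 leukemia cells, 2 × 10^4 cells/mL, in RPMI-1640 with 10% FBS, 10 µM 2-hydroxyethyl disulfide and kanamycin (100 µg/mL). Samples were added in MeOH. Cells were incubated 4 days at 37 °C in humidified 5% CO2, then counted by MTT. IC50 (50% inhibition of cell growth) was read from the growth curve.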

[38] = Growth inhibition of human HBC5 cells; type: functional
[39] = tested on: HT-29; test: Growth inhibition of human HT-29 cells; type: functional
[40] = tested on: SNB-78; test: Growth inhibition of human SNB78 cells; type: functional

CC/C=C/[C@H](CC)C[C@]1(CC)C=C(CC)[C@H](CC(=O)O)OO1 [HATERUMADIOXIN A]
GI50 [1]: 0.1 µM | GI50 [2]: 2.14 µM | GI50 [3]: 2 µM | GI50 [4]: 0.676 µM | GI50 [5]: 2.19 µM | GI50 [6]: 1.7 µM | GI50 [7]: 1.17 µM | GI50 [8]: 1.48 µM | GI50 [9]: 1.86 µM | GI50 [10]: 1.82 µM | GI50 [11]: 1.78 µM | GI50 [12]: 1.82 µM | GI50 [13]: 1.91 µM | GI50 [14]: 1.82 µM | GI50 [15]: 1.74 µM | GI50 [16]: 1.86 µM | GI50 [17]: 2.24 µM | GI50 [18]: 1.41 µM | GI50 [19]: 1.66 µM | GI50 [20]: 2.09 µM | GI50 [21]: 1.78 µM | GI50 [22]: 1.55 µM | GI50 [23]: 1.82 µM | GI50 [24]: 1.55 µM | GI50 [25]: 0.832 µM | GI50 [26]: 1.82 µM | GI50 [27]: 1.17 µM | GI50 [28]: 1.91 µM | GI50 [29]: 1.95 µM | GI50 [30]: 1.91 µM | GI50 [31]: 1.7 µM | GI50 [32]: 2.04 µM | GI50 [33]: 5.5 µM | GI50 [34]: 1.7 µM | GI50 [35]: 1.78 µM | GI50 [36]: 1.78 µM | IC50 [37]: 11 ng/mL (≈ 0.0354 µM) | GI50 [38]: 1.32 µM | GI50 [39]: 1.95 µM | GI50 [40]: 1.86 µM

CCCC[C@H](CC)C[C@]1(CC)C=C(CC)[C@H](CC(=O)O)OO1 [HATERUMADIOXIN B]
IC50 [37]: 5.5 ng/mL (≈ 0.0176 µM)
